Converted amounts (≈) assume the structure as drawn.
Assays:
[1] = system: Human immunodeficiency virus 1; experiment: Antiviral activity against HIV-1 IIIB induced cytopathic effect in de novo infected MT-4 cells; format: functional, organism-based; conditions: Human immunodeficiency virus 1, MT4
How it was run: (§1)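 MT4 cells were infected de novo with HIV-1 IIIB or HIV-2 EHO, and compound was added after adsorption. Mock-infected cells were run in parallel. After 5 days, viability was read spectrophotometrically by in situ MTT reduction.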

[2] = molecular target: T1, Human immunodeficiency virus type 1 protease (Human immunodeficiency virus 1, UniProt Q72874); experiment: Inhibition of HIV-1 proteinase was assayed in infected MT-4 cells; format: cell-based, MT4
[3] = Inhibitory concentration against HIV-2 strain MS infected T4 lymphocytes; format: functional, cell-based
How it was run: (§2)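 T4-lymphocytes were purified from healthy donor human […] and stimulated with PHA. Cells were infected with HIV-1 IIIB or HIV-2 MS and kept in IL-2 medium. Compound was added after stimulation and virus adsorption. Every 3-4 days, half the supernatant was replaced with fresh IL-2 medium containing compound.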

Cathepsin D = Cathepsin D (Homo sapiens, UniProt P07339); experiment: The compound was tested for inhibition of Human Cathepsin D
MT4 [4] = experiment: Antiviral activity for inhibition of HIV-2 proteinase was assayed in infected MT-4 cells; format: functional, cell-based; conditions: Homo sapiens
[5] = Area Under Curve was measured by ploting the graph between concentration verses time; format: ADME
How it was run: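 Female Balb/c mice (n = 2 per time point) were fasted 24 h before and throughout the study, with water ad libitum. Compound was given by oral gavage at 125 mg/kg in a microemulsion formulation. Plasma levels were measured by solid-phase extraction and HPLC.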

[6] = Inhibitory concentration against HIV-1 strain IIIB infected T4 lymphocytes; format: functional, cell-based; how it was run: as §2
[7] = Aqueous solubility in phosphate buffer of pH 7.4
[8] = molecular target: T1, Human immunodeficiency virus type 1 protease; experiment: Compound was tested for inhibition of HIV-1 protease was assayed in infected MT-4 cells; format: cell-based, MT4
MT4 [9] = experiment: Antiviral activity against HIV-2 induced cytopathic effect in de novo infected MT-4 cells; format: functional, cell-based; conditions: Homo sapiens; how it was run: as §1

Chain of Cathepsin D (P07339 65-162 limits assumed): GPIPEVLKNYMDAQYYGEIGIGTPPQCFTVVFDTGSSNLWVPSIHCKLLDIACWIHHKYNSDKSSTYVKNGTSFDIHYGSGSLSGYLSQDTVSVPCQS
Chain of Cathepsin D (P07339 169-412 limits assumed): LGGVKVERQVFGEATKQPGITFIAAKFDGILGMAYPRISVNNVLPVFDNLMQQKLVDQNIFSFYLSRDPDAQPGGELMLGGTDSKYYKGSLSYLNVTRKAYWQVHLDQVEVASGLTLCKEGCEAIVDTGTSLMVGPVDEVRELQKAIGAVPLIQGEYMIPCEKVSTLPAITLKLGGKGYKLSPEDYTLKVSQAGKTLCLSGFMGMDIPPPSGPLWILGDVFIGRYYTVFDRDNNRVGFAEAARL

Row | Structure (SMILES) | IC50 [1] | Ki [2] | other results
1 | CC(C)[C@H](NC(=O)OCc1ccccc1)C(=O)N[C@@H](Cc1ccccc1)[C@@H](O)[C@H]1NCc2ccc(cc2)OCCOCCOCCOCCNC(=O)[C@H](C(C)C)NC1=O | 52 nM | – | –
2 | CC(C)[C@H](NC(=O)OCc1ccccc1)C(=O)N[C@@H](Cc1ccccc1)[C@@H](O)[C@H]1NCc2cccc(c2)OCCOCCOCCNC(=O)[C@H](C(C)C)NC1=O | 211 nM | 7.7 nM | –
3 | CC(C)[C@@H]1NC(=O)[C@@H]([C@H](O)[C@H](Cc2ccccc2)NC(=O)OC(C)(C)C)NCc2ccc(cc2)OCCOCCOCCOCCNC1=O | 1170 nM | 23.2 nM | –
4 | CC(C)[C@@H]1NC(=O)[C@@H]([C@H](O)[C@H](Cc2ccccc2)NC(=O)OC(C)(C)C)NCc2ccc(cc2)OCCOCCNC1=O | 450 nM | 14 nM | –
5 | CC(C)[C@H](NC(=O)OCc1ccccc1)C(=O)N[C@@H](Cc1ccccc1)[C@@H](O)[C@H]1NCc2ccc(cc2)OCCCCNC(=O)[C@H](C(C)C)NC1=O | 27 nM | – | –
6 | CC(C)[C@@H]1NC(=O)[C@@H]([C@H](O)[C@H](Cc2ccccc2)NC(=O)O[C@H]2CCOC2)NCc2ccc(cc2)OCCOCCOCCNC1=O | 198 nM | – | –
7 | CC(C)[C@H](NC(=O)OCc1ccccc1)C(=O)N[C@@H](Cc1ccccc1)[C@@H](O)[C@H]1NCc2ccc(cc2)OCCOCCOCCNC(=O)[C@H](C(C)C)NC1=O | 16 nM | 6.9 nM | IC50 [3]: 17 nM; IC50 (Cathepsin D): > 10 µM; IC50 (MT4 [4]): 37 nM; AUC [5]: < 0.4 µM·h; IC50 [6]: 3.1 nM
8 | CC(C)[C@@H]1NC(=O)[C@@H]([C@H](O)[C@H](Cc2ccccc2)NC(=O)OC(C)(C)C)NCc2cccc(c2)OCCOCCOCCNC1=O | 3000 nM | 208 nM | –
9 | CC(C)[C@@H]1NC(=O)[C@@H]([C@H](O)[C@H](Cc2ccccc2)NC(=O)[C@@H](NC(=O)OCc2ccccc2)C(C)(C)C)NCc2ccc(cc2)OCCOCCNC1=O | 15 nM | 8 nM | IC50 (Cathepsin D): > 10 µM; AUC [5]: 4.7 µM·h
10 | COc1ccc(CN[C@@H](C(=O)N[C@H](C(=O)NCc2nc3ccccc3[nH]2)C(C)C)[C@H](O)[C@H](Cc2ccccc2)NC(=O)[C@@H](NC(=O)OCc2ccccc2)C(C)C)cc1 | 29 nM | – | solubility [7]: < 10 µM; AUC [5]: < 0.4 µM·h
11 | CC(C)[C@@H]1NC(=O)[C@@H]([C@H](O)[C@H](Cc2ccccc2)NC(=O)O[C@H]2CCOC2)NCc2ccc(cc2)OCCOCCNC1=O | 157 nM | 8.2 nM | –
12 | CC(C)[C@H](NC(=O)OCc1ccccc1)C(=O)N[C@@H](Cc1ccccc1)[C@@H](O)[C@H]1NCc2ccc(cc2)OCCOCCNC(=O)[C@H](C(C)C)NC1=O | 21 nM | 7.9 nM | IC50 (Cathepsin D): > 10 µM
13 | CC(C)[C@@H]1NC(=O)[C@@H]([C@H](O)[C@H](Cc2ccccc2)NC(=O)OC(C)(C)C)NCc2ccc(cc2)OCCOCCOCCNC1=O | 169 nM | – | –
14 | CC(C)[C@H](NC(=O)OCc1ccccc1)C(=O)N[C@@H](Cc1ccccc1)[C@@H](O)[C@H]1NCc2cccc(c2)OCCOCCNC(=O)[C@H](C(C)C)NC1=O | 60 nM | – | –
15 | CC(C)[C@@H]1NC(=O)[C@@H]([C@H](O)[C@H](Cc2ccccc2)NC(=O)OC(C)(C)C)NCc2cccc(c2)OCCOCCNC1=O | 935 nM | – | –
16 | CC(C)[C@@H]1NC(=O)[C@@H]([C@H](O)[C@H](Cc2ccccc2)NC(=O)[C@@H](NC(=O)CSc2nncn2C)C(C)(C)C)NCc2ccc(cc2)OCCOCCNC1=O | > 3000 nM | 11.1 nM | solubility [7]: 1710 µM (≈ 1310 µg/mL)
17 | COc1ccc(CN[C@@H](C(=O)N[C@@H]2c3ccccc3C[C@H]2O)[C@H](O)[C@H](Cc2ccccc2)NC(=O)[C@@H](NC(=O)OCc2ccccc2)C(C)C)cc1 | 242 nM | – | IC50 (Cathepsin D): > 10 µM; solubility [7]: < 10 µM; AUC [5]: 82.5 µM·h; Ki [8]: 9.5 nM; IC50 (MT4 [9]): 843 nM
18 | CC(C)[C@@H]1NC(=O)[C@@H]([C@H](O)[C@H](Cc2ccccc2)NC(=O)OC(C)(C)C)NCc2ccc(cc2)OCCCCNC1=O | 1810 nM | – | Ki [8]: 17 nM
19 | CC(C)[C@@H]1NC(=O)[C@@H]([C@H](O)[C@H](Cc2ccccc2)NC(=O)OC(C)(C)C)NCc2cccc(c2)OCCCCNC1=O | 335 nM | – | –
20 | CC(C)[C@H](NC(=O)OCc1ccccc1)C(=O)N[C@@H](Cc1ccccc1)[C@@H](O)[C@H]1NCc2cccc(c2)OCCCCNC(=O)[C@H](C(C)C)NC1=O | 29 nM | – | –

Reference: ChEMBL document CHEMBL1129607, “Paracyclophanes: a novel class of water-soluble inhibitors of HIV proteinase” (J Med Chem, 1996)
